Source: PubChem (several laboratories)
Compounds with a hit are over-represented: about 4.2% of the library has one in this group of screens.
HDAC3 inh = inhibitors of human histone deacetylase 3; O15379; recombinant HDAC3, fluorogenic peptide/trypsin coupled, fluorescence; inhibition, % at 8.3 µM; 0.15% of 320,000 active; AID 2718; in the data active = inhibition above about 26%, passing the limit was not always enough
PfM18AAP inh-1 = PfM18AAP enzyme inhibition; inhibition, % at 7.35 µM; 1.2% of 290,000 active; recombinant PfM18AAP, H-Glu-NHMec fluorogenic cleavage; AID 1822;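 active = inhibition above the campaign mean inhibition over all tested compounds plus 3 SD, cut at about 28% in these data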;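 note: 0% = plate median of test compound wells and 100% = 2 mM ZnCl2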
AHR act = activates the human aryl hydrocarbon receptor. 2.5% of 320,000 active. P35869. activation, % at 5 µM. AHR-responsive luciferase reporter cells, luminescence; in the data active = activation above about 47%;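 note: 0% = vehicle wells and 100% = reference agonist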
CTSL1 counter-1 = counter-screen for PFM18AAP inhibitors: inhibitors of F. hepatica cathepsin L1 | recombinant F. hepatica cathepsin L1, Z-Leu-Arg-MCA fluorescence | inhibition, % at 5.96 µM | 0.49% of 300,000 active;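 active = inhibition above the mean of all tested compounds plus 3 SD, set per screening campaign, cut at about 17% in these data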;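 note: 0% = plate median of test compound wells and 100% = 1 µM Z-Phe-Ala-diazomethylketone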
SENP1 FRET inh = SENP1 (human) catalytic domain inhibition; 0.21% of 360,000 active; recombinant SENP1 catalytic domain, CyPet-SUMO1-YPet FRET cleavage; Q9P0U3; inhibition, % at 10 µM; AID 624204;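 active = inhibition at least 30% at 10 µM, raw YFP signal under a set limit, fluorescence ratio 0.5 to 1.5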;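 note: 0% = enzyme with DMSO and 100% = no enzyme wells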
Target sequence (Q9P0U3 419-644 limits assumed): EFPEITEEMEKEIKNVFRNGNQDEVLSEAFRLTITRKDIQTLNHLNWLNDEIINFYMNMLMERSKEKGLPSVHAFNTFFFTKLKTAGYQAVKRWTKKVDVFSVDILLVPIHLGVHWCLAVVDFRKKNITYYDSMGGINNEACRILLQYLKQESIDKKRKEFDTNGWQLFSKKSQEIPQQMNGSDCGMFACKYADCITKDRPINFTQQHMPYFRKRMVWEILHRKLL
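system = hSENP1 catalytic domain, recombinant | reagent = SFCypet-SUMO1-SFYpet substrate at 25 nM | doses = one dose per compound, 10 µM, 0.5% DMSO | incubation = enzyme reaction for 50 min at room temperature, dark | measured by = FRET, CFP and YFP emission | controls = no-enzyme low, enzyme-DMSO high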
FXN GAA850 act = increases GAA850 frataxin promoter reporter activity; 0.56% of 360,000 active; HEK293 lucGAA850 FXN promoter luciferase reporter, 24 h; percent of 10 µM SAHA response; activation, % at 6 µM; AID 540364;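 active = activation above the average of all compounds screened plus 3 SD, cutoff fixed separately per campaign, cut at about 7.5% in these data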;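 note: 0% = DMSO wells and 100% = 10 µM SAHA wells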
PfM18AAP inh-2 = PfM18AAP inhibition, confirmation; shares compounds with PfM18AAP inh-1; recombinant PfM18AAP, H-Glu-NHMec fluorogenic cleavage; inhibition, % at 7.35 µM; 28% of 2,400 active; AID 2170;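 active = mean inhibition over replicate wells above the hit cutoff set for the earlier primary screen, cut at about 29% in these data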;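 note: 0% = median of test compound wells and 100% = 2 mM ZnCl2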
CTSL1 counter-2 = Cathepsin L (human) inhibition, confirmation; inhibition, % at 5.96 µM; 2,400 tested, under 10 active; shares compounds with PfM18AAP inh-1; purified cathepsin L1, Z-Leu-Arg-MCA fluorescence;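 active = average inhibition across replicates above the hit cutoff set in the earlier primary screen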;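 note: 0% = median of test compound wells and 100% = Z-Phe-Ala-diazomethylketone 1 µM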
Target sequence (P07711 whole entry, looked up): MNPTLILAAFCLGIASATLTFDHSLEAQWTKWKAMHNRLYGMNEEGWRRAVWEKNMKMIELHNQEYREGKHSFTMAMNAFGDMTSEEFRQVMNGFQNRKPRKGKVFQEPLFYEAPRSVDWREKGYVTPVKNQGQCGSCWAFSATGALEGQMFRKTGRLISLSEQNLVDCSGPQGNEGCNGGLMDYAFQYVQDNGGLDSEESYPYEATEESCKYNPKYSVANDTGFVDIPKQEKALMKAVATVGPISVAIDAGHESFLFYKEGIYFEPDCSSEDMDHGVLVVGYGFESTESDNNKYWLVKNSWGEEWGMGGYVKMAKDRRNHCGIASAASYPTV
Starred values were filed as active, the others as inactive; ? = inconclusive; / = no result given.

SMILES | HDAC3 inh | PfM18AAP inh-1 | AHR act | CTSL1 counter-1 | SENP1 FRET inh | FXN GAA850 act | PfM18AAP inh-2 | CTSL1 counter-2
CC(NC(=O)c1sc2cc([N+](=O)[O-])ccc2c1Cl)C(C)(C)C (centres undefined) | 15.5 | 38.2* | -1.1 | 1.1 | -0.1 | -2.6 | 30.8* | 1.6
COCCNC(=O)c1cnn2c(C(F)F)cc(-c3ccc(C)cc3)nc12 | -0.1 | -7.7 | 2.7 | 1.1 | -24.4 | 2.4 | / | /
Cc1ccc(S(=O)(=O)Nc2ccc(O)c3ncccc23)cc1 | ? | 39.5* | 1.0 | -0.4 | 1.0 | 0.7 | 7.1 | -1.3
O=C(/C=C(\c1ccc(Cl)cc1)n1cncn1)c1ccc(Cl)cc1 | -1.3 | 72.9* | 5.5 | 0.5 | 3.1 | -1.4 | 15.2 | 4.5
O=Cc1cc2ccccc2nc1SCc1ccc(Cl)cc1 | -1.1 | -1.4 | 29.8 | -0.7 | -11.6 | 4.8 | / | /
CCCNC(=O)CN1C(=O)NC(c2ccccc2)(c2ccccc2)C1=O | -11.8 | -2.8 | -2.6 | -5.7 | 1.9 | 2.1 | / | /
O=C(NCc1cccnc1)c1cnn2ccccc12 | -19.7 | -0.2 | 13.7 | 0.0 | -0.1 | -1.6 | / | /
Cc1ccc(C(c2sc3ncnn3c2O)N2CCCCC2)cc1 (centres undefined) | -1.7 | 47.0* | 6.4 | 1.1 | -0.3 | 2.0 | -13.6 | -10.6
O=C1CNC(=S)N1CCOc1ccccc1 | 0.3 | 1.3 | -4.8 | 1.1 | 2.1 | 0.2 | / | /
COc1ccc(Cl)cc1Nc1nc(-c2sc(NC(=O)CC(C)C)nc2C)cs1 | -8.4 | -0.7 | 37.6 | -3.2 | -14.2 | 0.0 | / | /
CC(Cc1ccccc1)NC(=O)CC(c1ccccc1)c1ccccc1O (centres undefined) | -3.8 | 1.1 | 0.6 | -12.9 | 1.8 | -1.2 | / | /
Cc1cccc(-c2ccc(O)cc2CN2CCN(c3ncc(Cc4ccccc4)cn3)CC2)c1 | / | / | / | / | 1.4 | / | / | /
O=C(CC1Sc2ccccc2NC1=O)Nc1cccc(C(=O)O)c1 (centres undefined) | -1.3 | 41.3* | -2.1 | -1.7 | 3.8 | 0.5 | 25.5 | -3.8
CN1/C(=C\C(=O)CSc2cccc[n+]2[O-])C(C)(C)c2ccccc21 | -9.7 | 49.2* | 0.9 | -1.8 | 0.7 | 1.9 | -42.2 | -4.0
CCCCN(C(=O)c1cc(S(=O)(=O)N2CCCCC2)ccc1Cl)c1c(N)n(CCC)c(=O)[nH]c1=O | / | / | / | / | -2.0 | -1.1 | / | /
CCCNC(=O)C1(C)CCCN(C(=O)c2ccccc2OC)C1 (centres undefined) | / | / | / | / | -1.0 | 0.4 | / | /
O=C(Nn1c(O)c(C=C2N=c3ccccc3=N2)sc1=S)c1cccc(Cl)c1 | -0.8 | 53.6* | 15.2 | 4.1 | -11.3 | -0.1 | -3.1 | -1.7
Cc1cc(NN)nc(NS(=O)(=O)c2ccccc2)n1 | 2.4 | 34.5* | 6.6 | -5.0 | 1.2 | -4.0 | 4.4 | -4.1
Cc1cccnc1Nc1nc(-c2ccc(O)cc2)cs1 | 1.4 | 34.4* | 5.3 | 13.6 | 0.0 | 5.4 | 30.2* | 3.2
COc1ccccc1C(=O)NCC(=O)OCc1nnc(-c2ccccc2)o1 | / | / | / | / | -0.9 | 2.8 | / | /
O=C(COC(=O)c1ccc(-c2ccc([N+](=O)[O-])cc2)o1)NC(=O)NC1CCCCC1 | 6.8 | 1.1 | 2.0 | -9.8 | 1.2 | 0.4 | / | /
CC(C)NC(=O)Nc1n[nH]c(Nc2ccc(Cl)cc2)n1 | 4.3 | 39.7* | 36.8 | -3.4 | 1.9 | 5.8 | 8.6 | -2.9
Cc1cccc(C(=O)NNC(=O)c2c(-c3ccccc3Cl)noc2C)c1O | 2.3 | 39.5* | 32.0 | -6.5 | 2.5 | -0.7 | -4.2 | 0.2
CS(=O)(=O)c1ccc2c(c1)sc1nc(=O)c(/C=C3/C=CC(=O)C(O)=C3)c(N)n12 | 7.0 | 57.5* | 6.0 | 6.0 | -31.8 | 3.9 | 61.8* | 1.2
O=C(NNc1ccc([N+](=O)[O-])cc1)c1ccco1 | -1.5 | 69.4* | -0.1 | 1.2 | 1.4 | 1.7 | 44.8* | 4.3
SMILES | HDAC3 inh | PfM18AAP inh-1 | AHR act | CTSL1 counter-1 | SENP1 FRET inh | FXN GAA850 act | PfM18AAP inh-2 | CTSL1 counter-2
O=C(Nc1sc2c(c1C(=O)O)CCCCC2)c1cccnc1 | -3.3 | 8.8 | 7.4 | -0.8 | -2.0 | 3.4 | / | /
C=CCn1c(-c2sccc2C)n[nH]c1=S | -6.8 | 31.9* | -2.2 | 10.3 | 1.5 | 0.8 | -16.6 | -1.7
Cc1csc(/C(=N/OC(=O)c2ccco2)C(N)=O)n1 | 27.7* | 50.9* | 0.4 | 1.5 | -0.6 | -1.4 | 9.1 | -5.5
Cc1cc2oc(=O)sc2cc1NS(=O)(=O)c1ccccc1 | 4.8 | 36.0* | -0.7 | 0.3 | 0.6 | -1.5 | -30.0 | -0.1
O=C(CNS(=O)(=O)c1ccccc1F)OCC(=O)c1c[nH]c2ccccc12 | 1.5 | / | 18.4 | / | -2.1 | 0.9 | / | /
CC(=O)Nc1ccc(-c2ccnc3c2CC(C(=O)Nc2cccc(C(F)(F)F)c2)O3)cc1 (centres undefined) | / | / | / | / | -0.1 | -8.3 | / | /
CCc1[nH]c(C(=O)O)c(C)c1C(=O)OC | -0.3 | -0.5 | -0.1 | -3.0 | -0.2 | 1.1 | / | /
O=C(Nc1ccc(Br)c(C(F)(F)F)c1)c1ccc(C(F)(F)F)cc1 | ? | 2.1 | 18.1 | 1.7 | 0.9 | -3.8 | / | /
CC1=C([N+](=O)[O-])C(c2ccc(O)c(O)c2)NC(=O)N1 (centres undefined) | / | 83.8* | 0.1 | -0.3 | 2.1 | -0.5 | 80.7* | -4.0
Cc1onc(-c2c(Cl)cccc2Cl)c1C(=O)c1ccccc1 | 8.2 | -10.7 | -1.4 | -1.8 | 1.9 | -0.1 | / | /
CC1(C(=O)NS(=O)(=O)C2CC2)CCN(C(=O)c2cccc(Cl)c2)C1 (centres undefined) | / | / | / | / | -0.6 | 0.0 | / | /
Cc1ccccc1-c1nn(-c2ccc(F)cc2F)cc1CNC1CC1 | -3.0 | 2.1 | 7.1 | 2.1 | -4.0 | 3.8 | / | /
COc1cc(OC)cc(C(=O)NCC(=O)N2CCN(c3ccc(O)cc3)CC2)c1 | -1.7 | 35.6* | 1.1 | 1.2 | 2.6 | 0.9 | -24.6 | -3.0
CC[n+]1c(C)sc2cc(OC)ccc21 | 2.4 | 36.6* | 2.2 | 1.7 | -2.1 | -0.5 | -19.9 | 1.5
CCOC(=O)C1=C(C)NC(=S)NC1c1ccco1 (centres undefined) | 8.3 | 35.1* | 0.8 | 3.0 | -3.8 | 0.8 | -28.4 | 7.2
O=S(=O)(c1ccccc1)n1cc(-c2cccc3nccn23)c2ccccc21 | / | / | / | / | -41.7 | 2.9 | / | /
O=C(/C(=N/N=C/c1ccc(O)c(O)c1)c1ccccc1)c1ccccc1 | 9.3 | 47.6* | 6.6 | -0.6 | 4.0 | 3.9 | 29.9* | 3.0
Cc1onc(-c2c(Cl)cccc2Cl)c1C(=O)Nn1cnnc1 | 2.3 | 44.7* | 1.5 | -2.4 | 1.6 | -0.8 | 37.4* | 1.9
Cc1ccc(S(=O)(=O)N/N=C/c2ccc(O)c(O)c2)cc1[N+](=O)[O-] | -0.3 | 53.7* | -0.3 | -1.5 | 2.9 | 2.1 | 44.7* | 3.9
